For data set [1], the system named is SF3b complex (Homo sapiens). Nature of the data set: Binding affinity to SF3b SAP155/SAP145/SAP130 complex in human HeLa cells at 2 uM by Western blotting.
Data set [2] has as its system HeLa. Kind of data set: Induction of truncated p27 expression in human HeLa cells at 1 to 1000 nM by Western blot analysis. The format is functional, cell-based.
Data set [3] has as its target T1, Splicing factor 3B subunit 2 (Homo sapiens) (UniProt Q13435).
T1 sequence (whole entry): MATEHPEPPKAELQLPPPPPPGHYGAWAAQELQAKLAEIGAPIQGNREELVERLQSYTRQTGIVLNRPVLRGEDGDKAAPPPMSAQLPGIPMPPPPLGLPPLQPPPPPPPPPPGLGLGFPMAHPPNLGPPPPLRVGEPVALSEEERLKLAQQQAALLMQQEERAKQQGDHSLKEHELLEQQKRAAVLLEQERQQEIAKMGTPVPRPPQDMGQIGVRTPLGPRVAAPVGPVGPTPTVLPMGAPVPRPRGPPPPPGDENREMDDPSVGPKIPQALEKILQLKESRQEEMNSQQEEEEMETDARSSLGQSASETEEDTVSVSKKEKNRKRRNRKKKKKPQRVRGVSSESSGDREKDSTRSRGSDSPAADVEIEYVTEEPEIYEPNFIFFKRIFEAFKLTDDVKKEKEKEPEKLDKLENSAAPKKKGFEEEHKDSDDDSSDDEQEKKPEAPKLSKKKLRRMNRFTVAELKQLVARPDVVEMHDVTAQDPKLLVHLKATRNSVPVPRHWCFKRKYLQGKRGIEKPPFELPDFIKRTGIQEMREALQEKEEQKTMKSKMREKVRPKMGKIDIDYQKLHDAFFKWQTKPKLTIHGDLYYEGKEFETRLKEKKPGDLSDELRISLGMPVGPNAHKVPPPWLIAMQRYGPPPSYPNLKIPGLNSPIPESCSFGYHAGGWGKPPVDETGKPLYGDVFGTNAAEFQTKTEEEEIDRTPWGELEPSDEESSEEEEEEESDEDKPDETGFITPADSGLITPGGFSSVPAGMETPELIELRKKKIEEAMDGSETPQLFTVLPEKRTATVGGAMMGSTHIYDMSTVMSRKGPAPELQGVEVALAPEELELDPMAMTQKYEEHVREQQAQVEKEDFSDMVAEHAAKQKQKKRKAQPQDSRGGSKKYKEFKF
Kind of data set: Binding affinity to SAP145 in human HeLa cells at 2 uM by LC-MS/MS analysis. The format is cell-based.

The target in data set [4] is Splicing factor 3B subunit 3 (Homo sapiens) (UniProt Q15393). Kind of data set: Binding affinity to SAP130 in human HeLa cells at 2 uM by LC-MS/MS analysis.
The target of data set [5] is Splicing factor 3B subunit 1 (Homo sapiens) (UniProt O75533). Nature of the data set: Binding affinity to SAP155 in human HeLa cells at 2 uM by LC-MS/MS analysis.
Data set [6] deals with HeLa. Kind of data set: Induction of truncated p27 expression in human HeLa cells up to 500 nM after 14 hrs by Western blotting. In kind it is functional, cell-based. The method in brief: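 HeLa cells were exposed for 14 h to 1, 3, 10, 30, 100 and 300 ng ml-1. Cell extracts were immunoblotted for p27 and its C-terminally truncated form p27*, with chemiluminescent read-out.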
A general note: Immunoblotting shows a protein as a band on a membrane.

Data set [7] deals with COS-7. Kind of data set: Induction of subcellular localization in p27 in african green monkey COS7 cells at 10 ng/ml after 6 hrs by immunofluorescence assay. Particulars: Chlorocebus aethiops. The format is functional, cell-based.
Data set [8] has as its system COS-7. Kind of data set: Induction of subcellular localization in truncated p27 in african green monkey COS7 cells at 10 ng/ml after 6 hrs by immunofluorescence assay. The format is functional, cell-based. The note with it: Chlorocebus aethiops.
For data set [9], the system named is HeLa. Nature of the data set: Induction of cyclin A expression in human HeLa cells at 100 ng/ml after 14 hrs by Western blotting. In kind it is functional, cell-based.
Data set [10] deals with HeLa. Nature of the data set: Induction of p16 expression in human HeLa cells at 100 ng/ml after 16 hrs by Western blotting. The format is functional, cell-based. The procedure, abridged: (§1)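 HeLa cells grown in DMEM with 10% FBS and treated with FR901464 at 100 ng ml-1 for 16 h. Lysates prepared by sonication in ice-cold IP buffer with protease inhibitors. Proteins separated by SDS-PAGE and immunoblotted with anti-p16, anti-p21 and anti-p27 antibodies; chemiluminescence detection.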

The target in data set [11] is Cyclin-dependent kinase 2 (Homo sapiens) (UniProt P24941). Nature of the data set: Induction of CDK2 in HEK293T cells transfected with FLAG-tagged p27 at 20 nM by Western blot analysis. The format is cell-based. The note with it: HEK-293T. The procedure, abridged:
(§2)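 HEK 293T cells were transfected with pcDNA3.1, FLAG-p27 or FLAG-p27*, or were treated with MeOH, FR901464 (20, 200 nM) or SSA (190 nM). CDK2 was immunoprecipitated and its kinase activity read by autoradiography with histone H1 and (gamma-32P)ATP. Associated proteins were detected by western blotting.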

The nature of data set [12]: Half life of the compound in culture medium by HPLC analysis. The format is physicochemical.
Data set [13] deals with HeLa. Kind of data set: Induction of CDK4 expression in human HeLa cells at 100 ng/ml after 14 hrs by Western blotting. The format is functional, cell-based.
Data set [14] addresses Cyclin-dependent kinase 2 (Homo sapiens) (UniProt P24941). Nature of the data set: Induction of CDK2 in HEK293T cells transfected with FLAG-tagged truncated p27 at 20 nM by Western blot analysis. The note with it: HEK-293T. In kind it is cell-based. The procedure, abridged:
as §2

Data set [15] shares this target. Kind of data set: Induction of CDK2 in HEK293T cells transfected with FLAG-tagged p27 at 200 nM by autoradiography. The format is cell-based. The note with it: HEK-293T. The method in brief: as §2
Data set [16] deals with HeLa. Kind of data set: Induction of CDK6 expression in human HeLa cells at 100 ng/ml after 14 hrs by Western blotting. The format is functional, cell-based.
The test system of data set [17] is HeLa. Nature of the data set: Induction of p27 expression in human HeLa cells at 1 to 100 ng/ml after 14 hrs by immunoblotting. In kind it is functional, cell-based. The method in brief:
(§3)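 Human cell lines (HeLa, HEK 293T, MCF7, A549) cultured in DMEM with 10% heat-inactivated FBS. Cells treated with graded FR901464 concentrations for 14 h. Extracts immunoblotted for p27 and the truncated p27* form, with chemiluminescent detection.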

Data set [18] has as its system HeLa. Kind of data set: Induction of truncated p27 expression in human HeLa cells at 100 ng/ml after 14 hrs in presence of […] proteasome inhibitor MG132. In kind it is functional, cell-based.
Data set [19] has as its system MCF7. Kind of data set: Induction of truncated p27 expression in human MCF7 cells at 1 to 100 ng/ml after 14 hrs by immunoblotting. In kind it is functional, cell-based. The procedure, abridged:
as §3

Data set [20] concerns HeLa. Kind of data set: Induction of CDK2 expression in human HeLa cells at 100 ng/ml after 14 hrs by Western blotting. In kind it is functional, cell-based.
For data set [21], the system named is HEK-293T. Nature of the data set: Induction of p27 expression in HEK293T cells at 1 to 100 ng/ml after 14 hrs by immunoblotting. Particulars: Homo sapiens. In kind it is functional, cell-based. The procedure, abridged: as §3
Data set [22] relates to A549. Kind of data set: Induction of p27 expression in human A549 cells at 1 to 100 ng/ml after 14 hrs by immunoblotting. In kind it is functional, cell-based. The procedure, abridged: as §3
Data set [23] has as its system HEK-293T. Kind of data set: Induction of FLAG-tagged p27 expression in HEK293T cells at 100 ng/ml after 14 hrs by Western blotting. The format is functional, cell-based. The note with it: Homo sapiens.
Data set [24] has as its system HEK-293T. Kind of data set: Induction of truncated p27 expression in HEK293T cells at 1 to 100 ng/ml after 14 hrs by immunoblotting. The format is functional, cell-based. The note with it: Homo sapiens. The method in brief:
as §3

For data set [25], the system named is HeLa. Kind of data set: Induction of p21 expression in human HeLa cells at 100 ng/ml after 16 hrs by Western blotting. The format is functional, cell-based. The method in brief: as §1
Data set [26] deals with A549. Kind of data set: Induction of truncated p27 expression in human A549 cells at 1 to 100 ng/ml after 14 hrs by immunoblotting. In kind it is functional, cell-based. The procedure, abridged:
as §3

Data set [27] deals with HeLa. Nature of the data set: Induction of p27 expression in human HeLa cells at 100 ng/ml after 14 hrs in presence of […] proteasome inhibitor MG132. The format is functional, cell-based.
Data set [28] relates to MCF7. Nature of the data set: Induction of p27 expression in human MCF7 cells at 1 to 100 ng/ml after 14 hrs by immunoblotting. The format is functional, cell-based. The method in brief:
as §3

Data set [29] concerns HeLa. Nature of the data set: Induction of p27 expression in human HeLa cells at 100 ng/ml after 16 hrs by Western blotting. In kind it is functional, cell-based. The procedure, abridged:
as §1

Data set [30] concerns the target Cyclin-dependent kinase 2 (Homo sapiens) (UniProt P24941). Nature of the data set: Induction of CDK2 in HEK293T cells transfected with FLAG-tagged truncated p27 at 200 nM by autoradiography. The format is cell-based. The note with it: HEK-293T. The procedure, abridged: as §2

Active and inactive are the calls of the source. The calls are words filed in the database; no cut-off is given here.

Sequence of Splicing factor 3B subunit 1 (Homo sapiens) (O75533 whole entry, looked up, the tested form may be a part): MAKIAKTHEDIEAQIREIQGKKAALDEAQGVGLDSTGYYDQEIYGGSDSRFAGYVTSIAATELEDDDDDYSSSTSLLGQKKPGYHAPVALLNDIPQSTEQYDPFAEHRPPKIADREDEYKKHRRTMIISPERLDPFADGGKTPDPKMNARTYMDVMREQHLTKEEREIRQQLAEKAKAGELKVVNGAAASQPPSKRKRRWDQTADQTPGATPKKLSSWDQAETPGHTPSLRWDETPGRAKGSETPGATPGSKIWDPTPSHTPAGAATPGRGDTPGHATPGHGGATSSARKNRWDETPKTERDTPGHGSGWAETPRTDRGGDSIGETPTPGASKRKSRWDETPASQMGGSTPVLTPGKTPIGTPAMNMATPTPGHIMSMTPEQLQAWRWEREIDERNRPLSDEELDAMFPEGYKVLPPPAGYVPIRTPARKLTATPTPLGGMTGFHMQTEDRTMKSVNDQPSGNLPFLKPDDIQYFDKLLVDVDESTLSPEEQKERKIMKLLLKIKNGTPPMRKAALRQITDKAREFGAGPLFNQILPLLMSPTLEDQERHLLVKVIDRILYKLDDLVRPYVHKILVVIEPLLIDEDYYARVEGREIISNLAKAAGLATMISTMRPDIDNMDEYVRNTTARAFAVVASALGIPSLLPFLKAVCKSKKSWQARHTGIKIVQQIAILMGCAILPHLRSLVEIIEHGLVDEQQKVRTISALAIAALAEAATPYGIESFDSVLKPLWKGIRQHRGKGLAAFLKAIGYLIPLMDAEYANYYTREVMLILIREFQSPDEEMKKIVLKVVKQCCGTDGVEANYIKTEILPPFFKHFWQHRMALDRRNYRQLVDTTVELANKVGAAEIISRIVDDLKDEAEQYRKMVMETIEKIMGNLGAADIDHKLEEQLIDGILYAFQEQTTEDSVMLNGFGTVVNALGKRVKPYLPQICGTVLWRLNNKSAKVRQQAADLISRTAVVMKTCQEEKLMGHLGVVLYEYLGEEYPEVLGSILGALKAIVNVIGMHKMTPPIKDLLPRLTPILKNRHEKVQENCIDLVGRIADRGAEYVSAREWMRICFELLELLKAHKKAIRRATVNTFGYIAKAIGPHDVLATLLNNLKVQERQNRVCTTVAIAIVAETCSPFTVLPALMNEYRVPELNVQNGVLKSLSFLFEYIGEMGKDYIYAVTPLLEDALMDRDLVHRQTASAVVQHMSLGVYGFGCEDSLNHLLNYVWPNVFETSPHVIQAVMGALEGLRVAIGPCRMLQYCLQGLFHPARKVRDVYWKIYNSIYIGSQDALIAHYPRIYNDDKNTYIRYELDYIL
Sequence of Splicing factor 3B subunit 3 (Homo sapiens) (Q15393 whole entry, looked up): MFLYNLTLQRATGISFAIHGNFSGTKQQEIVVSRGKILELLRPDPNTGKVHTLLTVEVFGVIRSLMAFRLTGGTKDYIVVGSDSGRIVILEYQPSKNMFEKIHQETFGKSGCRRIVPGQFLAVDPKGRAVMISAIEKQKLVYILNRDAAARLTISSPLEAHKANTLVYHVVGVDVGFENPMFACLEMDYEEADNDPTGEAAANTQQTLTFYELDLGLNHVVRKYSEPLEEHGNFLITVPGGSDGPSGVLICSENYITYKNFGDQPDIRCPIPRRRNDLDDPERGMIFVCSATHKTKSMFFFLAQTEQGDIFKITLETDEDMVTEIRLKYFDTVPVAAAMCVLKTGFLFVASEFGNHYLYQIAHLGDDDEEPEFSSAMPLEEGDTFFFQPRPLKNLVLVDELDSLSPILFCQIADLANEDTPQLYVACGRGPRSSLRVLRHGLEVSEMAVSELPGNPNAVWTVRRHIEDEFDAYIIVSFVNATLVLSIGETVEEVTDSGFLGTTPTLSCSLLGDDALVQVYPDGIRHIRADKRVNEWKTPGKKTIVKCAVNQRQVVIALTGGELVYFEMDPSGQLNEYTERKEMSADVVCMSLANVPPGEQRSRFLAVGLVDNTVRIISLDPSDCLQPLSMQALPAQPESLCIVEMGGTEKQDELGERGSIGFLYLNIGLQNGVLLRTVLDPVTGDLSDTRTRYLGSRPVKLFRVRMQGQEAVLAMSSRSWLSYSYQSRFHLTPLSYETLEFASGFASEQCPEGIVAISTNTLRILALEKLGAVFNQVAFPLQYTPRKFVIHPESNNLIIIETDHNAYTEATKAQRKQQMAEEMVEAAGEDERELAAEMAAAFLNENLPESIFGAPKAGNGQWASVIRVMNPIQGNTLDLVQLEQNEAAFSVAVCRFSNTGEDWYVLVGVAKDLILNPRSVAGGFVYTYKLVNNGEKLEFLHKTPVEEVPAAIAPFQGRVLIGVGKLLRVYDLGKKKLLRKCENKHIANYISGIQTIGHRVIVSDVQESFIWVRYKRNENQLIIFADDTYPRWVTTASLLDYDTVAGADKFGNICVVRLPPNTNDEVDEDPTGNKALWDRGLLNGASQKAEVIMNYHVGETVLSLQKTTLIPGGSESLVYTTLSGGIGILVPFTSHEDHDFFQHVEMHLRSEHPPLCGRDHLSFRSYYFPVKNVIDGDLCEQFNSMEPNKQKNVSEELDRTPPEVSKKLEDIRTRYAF

Turning to `CC(=O)O[C@@H](C)/C=C\C(=O)N[C@@H]1C[C@H](C)[C@H](C/C=C(C)/C=C/[C@H]2O[C@](C)(OCCNC(=O)CCCCCNC(=O)CCCCCNC(=O)CCCC[C@@H]3SC[C@@H]4NC(=O)N[C@@H]43)C[C@@]3(CO3)[C@@H]2O)O[C@@H]1C`, the outcome (in [1]; in the data set on HeLa [2]; in data set [3]; in data set [4]; in [5]) was Active.
As for `CO[C@]1(C)C[C@@]2(CO2)[C@H](OC(C)=O)[C@@H](/C=C/C(C)=C/C[C@@H]2O[C@H](C)[C@H](NC(=O)/C=C\[C@H](C)OC(C)=O)C[C@@H]2C)O1`, in the data set with HeLa [6], the result was inactive.
Take `CCC(=C/[C@H](C)C/C=C/C(C)=C/[C@@H](C)C(=O)[C@@H](C)[C@H](O)[C@@H](C)C/C(C)=C/C(=O)O)/C=C/[C@@H]1OC(=O)C=C[C@@H]1C`: the outcome in the data set on COS-7 [7] and in the data set on COS-7 [8] was Active.
The term half-life denotes how long it takes for the measured level to halve. Take `CC(=O)O[C@@H](C)/C=C\C(=O)N[C@@H]1C[C@H](C)[C@H](C/C=C(C)/C=C/[C@H]2O[C@](C)(O)CC3(CO3)[C@@H]2O)O[C@@H]1C` (single isomer, unassigned): the result (in the data set with HeLa [9]; in the data set on HeLa [10]; in the data set on HeLa [13]; in [15]; with HeLa [16]; in the data set with HeLa [17]) was Active. The result with HeLa [18], in the data set on MCF7 [19], in the data set with HeLa [20], with HEK-293T [21], in the data set with A549 [22] and in the data set with HEK-293T [23] was Active. In addition, the result with HEK-293T [24], in the data set with HeLa [25], in the data set with A549 [26], in the data set on HeLa [27], in the data set on MCF7 [28] and in the data set on HeLa [29] was Active. In addition, the outcome in data set [11], in data set [14] and in [30] was inactive. In data set [12], this compound gave a half-life of 45 min.

Values taken from ChEMBL document CHEMBL1221204, “Spliceostatin A targets SF3b and inhibits both splicing and nuclear retention of pre-mRNA” (Nat Chem Biol, 2007).
